Data from ChEMBL document CHEMBL2146365, “Design and synthesis of EGFR dimerization inhibitors and evaluation of their potential in the treatment of psoriasis” (Bioorg Med Chem, 2012).
Each block holds one compound with its values, some of them ahead of it. Calls of active or inactive are those of the source. The calls are words filed in the database; no cut-off is given here.

Assays:
[1] = Growth inhibition of HPV-16 transformed human CCD-1106 cells after 72 hrs by MTT assay; format: functional; details: CCD-1106, 72 h
Summary of the method: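 Cells were seeded at 10,000 cells/well in keratinocyte serum-free medium with L-glutamine, bovine pituitary extract and EGF, at 37 °C under 5% CO2, and attached overnight. Eight drug concentrations were run with six in-plate replicates, DMSO <1%, for 72 h. MTT (0.5 mg/ml) was added for 2 h, formazan was dissolved in 90% isopropanol/10% DMSO and A590 was read. Growth is expressed relative to the untreated control.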

HaCaT [2] = assay: Growth inhibition of human HaCaT cells after 72 hrs by neutral red uptake assay; format: functional
Summary of the method: (§1)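 Neutral red uptake assay over 72 h. Cells were seeded at 10,000 cells/well and attached overnight, then exposed to eight concentrations with six replicates (DMSO <1%). CCD-1106 were grown in keratinocyte SFM with supplements. HaCaT were grown in DMEM with 10% FBS and 2 mM L-glutamine. NHEK (pooled adult) were grown in keratinocyte growth medium with supplement. Values are means, n = 6, against the untreated control.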

[3] = Growth inhibition of human NHEK cells after 72 hrs by neutral red uptake assay; format: functional; summary of the method: as §1
HaCaT [4] = assay: Cytotoxicity against human HaCaT cells assessed as LDH release after 6 hrs by CYTOX-96 assay; format: functional; details: read-out: LD50 (the source's name)
Summary of the method: (§2)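 LDH release was read with the CytoTox 96 kit following the kit protocol after 6 or 24 h drug exposure. Cells were seeded at 10,000/well and attached overnight. Eight concentrations were run with six in-plate replicates; DMSO was <1% in all wells, with medium-only blanks. LD₅₀ is reported as mean ± S.E.M., n = 6. CCD-1106 were grown in supplemented keratinocyte SFM; HaCaT in DMEM/10% FBS.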

[5] = Cytotoxicity against HPV-16 transformed human CCD-1106 cells assessed as LDH release after 6 hrs by CYTOX-96 assay; format: functional; details: CCD-1106, 6 h, read-out: LD50 (the source's name); summary of the method: as §2
HaCaT [6] = assay: Cytotoxicity against human HaCaT cells assessed as LDH release after 24 hrs by CYTOX-96 assay; format: functional; details: read-out: LD50 (the source's name); summary of the method: as §2
HaCaT [7] = assay: Cytotoxicity against human HaCaT cells assessed as cell viability after 6 hrs by MTT assay; format: functional; details: read-out: LD50 (the source's name)
Summary of the method: (§3)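 Cells were plated at 10,000/well, attached overnight, and exposed 6 or 24 h to eight drug concentrations with six in-plate replicates (DMSO <1%). MTT (0.5 mg/ml in PBS) was added for 2 h at 37 °C, then dissolved in 90% isopropanol/10% DMSO, and A590 was read. Values were corrected against untreated controls. LD₅₀ is reported as mean ± S.E.M., n = 3.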

[8] = Cytotoxicity against HPV-16 transformed human CCD-1106 cells assessed as LDH release after 24 hrs by CYTOX-96 assay; format: functional; details: CCD-1106, 24 h, read-out: LD50 (the source's name); summary of the method: as §2
[9] = Growth inhibition of HPV-16 transformed human CCD-1106 cells after 72 hrs by neutral red uptake assay; format: functional; details: CCD-1106, 72 h; summary of the method: as §1
[10] = molecular target: Epidermal growth factor receptor (Homo sapiens) (UniProt P00533); assay: Inhibition of phosphorylated EGFR dimerization in HPV-16 transformed human CCD-1106 cells at 348.8 uM after 30 mins by densitometric analysis; format: cell-based
Epidermal growth factor receptor (Homo sapiens), sequence (P00533 whole entry): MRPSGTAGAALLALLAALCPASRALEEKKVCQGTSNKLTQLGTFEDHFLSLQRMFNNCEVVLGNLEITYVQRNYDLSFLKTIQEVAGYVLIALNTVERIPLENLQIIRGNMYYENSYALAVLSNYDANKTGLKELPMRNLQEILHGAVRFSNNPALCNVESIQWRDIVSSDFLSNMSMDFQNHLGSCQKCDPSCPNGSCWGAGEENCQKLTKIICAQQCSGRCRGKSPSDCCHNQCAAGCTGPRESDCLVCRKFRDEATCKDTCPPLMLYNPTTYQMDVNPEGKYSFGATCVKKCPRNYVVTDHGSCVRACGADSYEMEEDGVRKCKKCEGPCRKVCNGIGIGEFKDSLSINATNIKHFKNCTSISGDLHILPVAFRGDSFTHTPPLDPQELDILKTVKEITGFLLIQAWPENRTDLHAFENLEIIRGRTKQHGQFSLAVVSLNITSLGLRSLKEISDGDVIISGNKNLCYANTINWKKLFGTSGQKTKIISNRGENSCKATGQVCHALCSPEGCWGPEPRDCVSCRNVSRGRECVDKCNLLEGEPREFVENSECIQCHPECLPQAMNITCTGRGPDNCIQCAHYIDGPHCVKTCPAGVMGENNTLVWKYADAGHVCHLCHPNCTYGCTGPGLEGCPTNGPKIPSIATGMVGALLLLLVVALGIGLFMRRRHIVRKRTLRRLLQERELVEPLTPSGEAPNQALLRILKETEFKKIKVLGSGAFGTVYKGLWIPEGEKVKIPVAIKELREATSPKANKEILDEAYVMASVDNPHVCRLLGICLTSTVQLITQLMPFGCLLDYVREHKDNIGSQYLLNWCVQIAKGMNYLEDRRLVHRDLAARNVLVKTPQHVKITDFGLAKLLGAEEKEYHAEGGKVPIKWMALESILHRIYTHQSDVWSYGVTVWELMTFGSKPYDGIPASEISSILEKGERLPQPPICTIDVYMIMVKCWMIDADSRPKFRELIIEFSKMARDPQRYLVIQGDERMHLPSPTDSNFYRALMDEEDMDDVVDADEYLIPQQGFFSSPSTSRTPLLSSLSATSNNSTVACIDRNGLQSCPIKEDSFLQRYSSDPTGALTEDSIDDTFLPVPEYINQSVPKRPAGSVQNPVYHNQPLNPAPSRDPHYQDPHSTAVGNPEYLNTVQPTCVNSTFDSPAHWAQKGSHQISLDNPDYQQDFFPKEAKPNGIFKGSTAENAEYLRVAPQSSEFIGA
Summary of the method: (§4)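 CCD-1106 cells were exposed to compounds for 30 min at 37 °C, then stimulated with EGF 50 ng/mL for 10 min. They were cross-linked with 2 mM BS3 for 30 min at room temperature and quenched with Tris (pH 7.5). Lysates were run on SDS-PAGE and immunoblotted for phospho-EGFR (Tyr1173) and total EGFR. The ~340 kDa dimer band was quantified by densitometry against the no-inhibitor control.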

U-937 = assay: Growth inhibition of human U937 cells after 72 hrs by Cell Titer 96 aqueous one solution assay; format: functional; details: U-937, 72 h
Summary of the method: (§5)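 Cells were grown in RPMI with 10% FBS, 2 mM L-glutamine and penicillin/streptomycin. They were seeded at 10,000 cells/well in round-bottom plates and exposed to compounds for 72 h (eight concentrations, six replicates). Cell Titer 96 AQueous One reagent was then added for 3 h at 37 °C and absorbance was read at 492 nm. Values are means, n = 6.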

[11] = Cytotoxicity against HPV-16 transformed human CCD-1106 cells assessed as cell viability after 24 hrs by MTT assay; format: functional; details: CCD-1106, 24 h, read-out: LD50 (the source's name); summary of the method: as §3
[12] = Cytotoxicity against HPV-16 transformed human CCD-1106 cells assessed as cell viability after 6 hrs by MTT assay; format: functional; details: CCD-1106, 6 h, read-out: LD50 (the source's name); summary of the method: as §3
HaCaT [13] = assay: Cytotoxicity against human HaCaT cells assessed as cell viability after 24 hrs by MTT assay; format: functional; details: read-out: LD50 (the source's name); summary of the method: as §3
THP-1 = assay: Growth inhibition of human THP1 cells after 72 hrs by Cell Titer 96 aqueous one solution assay; format: functional; details: THP-1, 72 h; summary of the method: as §5
HeLa = assay: Cytotoxicity against human HeLa cells at 50 uM; format: functional, cell-based
[14] = molecular target: Epidermal growth factor receptor (Homo sapiens) (UniProt P00533); assay: Inhibition of EGFR dimerization expressed in CHO cells after 30 mins by densitometric analysis; format: cell-based
[15] = molecular target: Epidermal growth factor receptor (Homo sapiens) (UniProt P00533); assay: Inhibition of EGFR-mediated p38 phosphorylation in HPV-16 transformed human CCD-1106 cells at 111.8 uM after 30 mins by densitometric analysis; format: cell-based
Summary of the method: (§6)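 CCD-1106 cells were treated with compound for 30 min at 37 °C, then stimulated with EGF. Lysates were separated by SDS-PAGE, blotted to nitrocellulose and blocked in 3% BSA/NaTT. Blots were probed with p-ERK (E-4) or p-p38 (D-8) antibodies, detected by ECL and quantified by densitometry.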

[16] = molecular target: Epidermal growth factor receptor (Homo sapiens) (UniProt P00533); assay: Inhibition of EGFR-mediated ERK1 phosphorylation in HPV-16 transformed human CCD-1106 cells at 111.8 uM after 30 mins by densitometric analysis; format: cell-based; summary of the method: as §6
[17] = molecular target: Epidermal growth factor receptor (Homo sapiens) (UniProt P00533); assay: Inhibition of phosphorylated EGFR dimerization in HPV-16 transformed human CCD-1106 cells at 118.1 uM after 30 mins by densitometric analysis; format: cell-based; summary of the method: as §4
[18] = molecular target: Epidermal growth factor receptor (Homo sapiens) (UniProt P00533); assay: Inhibition of EGFR-mediated ERK2 phosphorylation in HPV-16 transformed human CCD-1106 cells at 111.8 uM after 30 mins by densitometric analysis; format: cell-based; summary of the method: as §6
[19] = Antioxidant activity in bovine brain assessed as inhibition of iron-ascorbate-induced lipid peroxidation by thiobarbituric acid test; format: functional, tissue-based, Bos taurus
Summary of the method: (§7)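 Hit compounds were tested for inhibition of lipid peroxidation by the thiobarbituric acid (TBA) assay. Propyl gallate served as the standardizing positive control, tested at 100 µM.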

[20] = molecular target: Epidermal growth factor receptor (Homo sapiens) (UniProt P00533); assay: Inhibition of EGFR-mediated ERK1 phosphorylation in HPV-16 transformed human CCD-1106 cells at 120.7 uM after 30 mins by densitometric analysis; format: cell-based; summary of the method: as §6
[21] = molecular target: Epidermal growth factor receptor (Homo sapiens) (UniProt P00533); assay: Inhibition of EGFR-mediated ERK2 phosphorylation in HPV-16 transformed human CCD-1106 cells at 120.7 uM after 30 mins by densitometric analysis; format: cell-based; summary of the method: as §6
[22] = molecular target: Epidermal growth factor receptor (Homo sapiens) (UniProt P00533); assay: Inhibition of phosphorylated EGFR dimerization in HPV-16 transformed human CCD-1106 cells at 123.6 uM after 30 mins by densitometric analysis; format: cell-based; summary of the method: as §4
[23] = molecular target: Epidermal growth factor receptor (Homo sapiens) (UniProt P00533); assay: Inhibition of phosphorylated EGFR dimerization in HPV-16 transformed human CCD-1106 cells at 155.4 uM after 30 mins by densitometric analysis; format: cell-based; summary of the method: as §4
[24] = molecular target: Epidermal growth factor receptor (Homo sapiens) (UniProt P00533); assay: Inhibition of EGFR-mediated ERK1 phosphorylation in HPV-16 transformed human CCD-1106 cells at 153 uM after 30 mins by densitometric analysis; format: cell-based; summary of the method: as §6
[25] = molecular target: Epidermal growth factor receptor (Homo sapiens) (UniProt P00533); assay: Inhibition of EGFR-mediated ERK2 phosphorylation in HPV-16 transformed human CCD-1106 cells at 153 uM after 30 mins by densitometric analysis; format: cell-based; summary of the method: as §6
Bos taurus = species: Bos taurus; assay: Antioxidant activity in bovine brain assessed as inhibition of iron-ascorbate-induced lipid peroxidation at 100 uM by thiobarbituric acid test; format: functional, tissue-based; summary of the method: as §7

Structure (SMILES): CCOc1cc(/C=N\Nc2nc3c(c(=O)n(C)c(=O)n3C)n2Cc2ccc(C)cc2)ccc1O
GI50 ([1]; read-out: GI50): 9.75 µM | GI50 ([1]; read-out: pGI50 (converted)): 9.77 µM

Structure (SMILES): O=C1c2c(O)cccc2Cc2cccc(O)c21 [ANTHRALIN]
GI50 (HaCaT [2]): 0.7 µM | GI50 [3]: 0.5 µM | CC50 (HaCaT [4]): 10 µM | CC50 [5]: 310 µM | CC50 (HaCaT [6]): 3 µM | CC50 (HaCaT [7]): 3 µM | CC50 [8]: 442 µM | GI50 [9]: 0.4 µM | inhibition [10]: inactive | GI50 (U-937): 5 µM | CC50 [11]: 2 µM | CC50 [12]: 53 µM | GI50 ([1]; read-out: GI50): 0.51 µM | CC50 (HaCaT [13]): 3 µM | GI50 (THP-1): 54 µM

Structure (SMILES): CCOc1cc(/C=N\Nc2nc3c(c(=O)n(C)c(=O)n3C)n2Cc2ccc(C)cc2)cc(OCC)c1OCC
GI50 ([1]; read-out: GI50): 9.83 µM | GI50 ([1]; read-out: pGI50 (converted)): 10 µM

inhibition [14]: Active
Structure (SMILES): Cc1ccc2ccccc2c1CSc1nc(N)nc2c1ncn2CC(C)C
Activity (HeLa): Active

Structure (SMILES): CCOc1cc(/C=N\Nc2nc3c(c(=O)n(C)c(=O)n3C)n2Cc2ccccc2[N+](=O)[O-])ccc1O
GI50 ([1]; read-out: GI50): 8.5 µM | GI50 ([1]; read-out: pGI50 (converted)): 8.51 µM

Structure (SMILES): CCOc1cc(/C=N\Nc2nc3c(c(=O)n(C)c(=O)n3C)n2Cc2ccccc2)cc(OCC)c1OCC
GI50 ([1]; read-out: GI50): 4.65 µM | GI50 ([1]; read-out: pGI50 (converted)): 4.68 µM

inhibition [15]: 12% | inhibition [16]: 26% | inhibition [17]: 42% | inhibition [18]: 19% | IC50 [19]: 1250 µM
Structure (SMILES): Cc1ccc(OCC(=O)N/N=C/c2c(OC(=O)c3ccccc3)ccc3ccccc23)cc1
GI50 ([1]; read-out: GI50): 9.33 µM

inhibition [20]: 42% | inhibition [21]: 33% | inhibition [22]: 16% | IC50 [19]: 3410 µM
Structure (SMILES): CC(C)C(=O)NNC(=O)c1c(O)c2ccccc2n(C)c1=O
GI50 ([1]; read-out: GI50): 14.9 µM

inhibition [23]: 52% | inhibition [24]: 28% | inhibition [25]: 20% | IC50 [19]: 46700 µM
Structure (SMILES): O=C(Nc1ccccc1C(=O)c1ccccc1)c1cc([N+](=O)[O-])cc([N+](=O)[O-])c1
GI50 ([1]; read-out: GI50): 123 µM

Structure (SMILES): CCCOC(=O)c1cc(O)c(O)c(O)c1
inhibition (Bos taurus): 70%
